Several values for one entry are separate records, joined by “and”; a condition that tells them apart may be missing. Equal values may be shown once. Activity calls are given as the source filed them.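 How the source made its calls: active means compounds lowering yeast growth whose fitted half-maximal concentration is at most twice the top tested dose; inconclusive means flat curve with moderate growth inhibition, or a poor curve fit; inactive means the rest.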
Tested on: not listed separately
Assay: yeast growth reduction with glucose carbon source – OD600, powder samples, set 3, dose response (AID 623971)
Conditions: S. cerevisiae growth in glucose, OD600, 48 h; at 3 µM (top of the series)
In short: (§1)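 Material: S. cerevisiae yeast; buffer or medium: CSM growth medium supplemented with glucose; doses: test compounds transferred into wells by pin tool; incubation: 48 h at 30 °C without shaking; measured by: OD600 absorbance; controls: amphotericin B 10 µM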
For `CCOC(=O)N1C(=O)C2(CCCCC2)N(c2ccc(C)cc2)C1=S`, the activity change, negative = growth inhibition was -5.09% (inactive) and -19.8% (inactive).
With `C/C=C/[C@@H]1[C@H]2C[C@@H](C)CC[C@@H]2C(C)=C[C@H]1C(=O)c1c(O)c(-c2ccc(O)cc2)c[nH]c1=O` the activity change, negative = growth inhibition was -5.04% (inactive).
With `CCOC(=O)N1C(=O)C2(CCCCC2)N(c2ccccc2)C1=S` the activity change, negative = growth inhibition was -11.6% (inactive).
In the case of `CCOC(=O)N1C(=O)C2(CCCCC2)N(c2ccc(F)cc2)C1=S`, the activity change, negative = growth inhibition was -4.53% (inactive).
In the case of `CCOC(=O)N1C(=O)C2(CCCCC2)N(c2ccc(Cl)cc2)C1=S`, the activity change, negative = growth inhibition was -15.5% (inactive).
With `CCOC(=O)N1C(=O)C2(CCCCC2)N(c2ccc(C#N)cc2)C1=S` the activity change, negative = growth inhibition was -21.5% (inactive).
For `CCOC(=O)N1C(=O)C2(CCCCC2)N(c2cccc(C)c2)C1=S`, the activity change, negative = growth inhibition was -4.85% (inactive).

Tested on: S. cerevisiae growth in glucose, OD600, 48 h
Assay: as above
Conditions: not given
In short: as §1
`CC1/C=C/C=C\C=C\C=C\C=C\C=C\C=C\C(O[C@H]2OC(C)C(O)C(N)C2O)CC2OC(O)(CC(O)CC(O)C(O)CCC(O)CC(O)CC(=O)OC(C)C(C)C1O)CC(O)C2C(=O)O` (stereo partly drawn) showed an AC50 of 384 nM.
